Source: article PMC7127107 (Bioorganic & Medicinal Chemistry, 2013)

How the values were obtained:
[1] = system: PEDV SM98 strain; assay: Simultaneous-treatment antiviral assay; format: cell-based, porcine epidemic diarrhea virus; conditions: for IC50: Porcine epidemic diarrhea virus, Vero, read-out: Simultaneous-treatment IC50; for selectivity ratio at 72 h: African green monkey, Vero cells infected with PEDV SM98 strain
Outline: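 Test compound at various concentrations was premixed with PEDV SM98 (MOI 0.01) for 1 h at 4 °C. The mixture was put on near-confluent Vero monolayers (1 × 10^5 cells/well) for 1 h with occasional rocking, then replaced with fresh medium; triplicate wells. After 72 h, MTT was read (4 h, 37 °C; A540 minus 655 nm). IC50 came from regression analysis, and SI = CC50/IC50.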

[2] = Cytotoxicity in Vero cells; format: cell-based; conditions: African green monkey
Outline: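 Vero cells were seeded at 1 × 10^5 cells/well and grown for 48 h. They were then exposed for 72 h to twofold serial dilutions of test compound (5–600 μg/mL or μM). MTT was added for 4 h at 37 °C, and formazan was dissolved in 0.04 M HCl–isopropanol. Absorbance was read at 540 nm minus 655 nm background. CC50 came from regression analysis; experiments were run three times.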

[3] = system: PEDV SM98 strain; assay: Post-treatment antiviral assay; format: cell-based, porcine epidemic diarrhea virus; conditions: for IC50: Porcine epidemic diarrhea virus, Vero, read-out: Post-treatment IC50
Outline: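 Near-confluent Vero monolayers (1 × 10^5 cells/well) were infected with PEDV SM98 at MOI 0.01 for 1 h with occasional rocking. Inoculum was replaced by EMEM containing test compound (1–200 μM), in triplicate. After 72 h, viability was read by MTT (4 h, 37 °C; A540 minus 655 nm). IC50 came from regression analysis, and SI = CC50/IC50.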

[4] = system: PEDV (SM98 strain); assay: Hemagglutination inhibition; format: cell-based, porcine epidemic diarrhea virus; conditions: 4 HAU PEDV, rabbit RBCs, 1 h room temperature
Outline: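 PEDV at 4 HAU was mixed with an equal volume of twofold serial dilutions of test compound in PBS (pH 7.4), with PBS alone as negative control, for 1 h at 4 °C. The mixture was combined with an equal volume of 1% rabbit RBC suspension and incubated 1 h at room temperature. Experiments were run three times.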

[5] = system: PEDV (SM98 strain); assay: Confocal immunofluorescence imaging of PEDV-infected Vero cells; format: cell-based, porcine epidemic diarrhea virus; conditions: 30 μM, 24 h
[6] = system: PEDV; assay: Quantitative real-time RT-PCR of intracellular viral RNA; format: cell-based, porcine epidemic diarrhea virus
[7] = system: PEDV; assay: Western blot of viral spike; format: cell-based, porcine epidemic diarrhea virus
Outline: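 Vero cells at about 90% confluence were infected with PEDV at MOI 0.01 for 1 h, then cultured with 30 μM test compound or 0.5% DMSO. Cells were harvested at 6, 12, 18 and 24 h and lysed, and proteins were separated on Bis–Tris gels and blotted to nitrocellulose. Blots were probed with anti-S antibody (12 h, 4 °C) and HRP secondary, then developed by chemiluminescence; GAPDH served as loading control.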

Row | SMILES | IC50 [1] | Simultaneous-treatment IC50 ([1]; mixed with virus 0.01 MOI 1 h at 4 °C, Vero cells, 72 h) | CC50 at 72 h [2] | IC50 [3] | selectivity ratio at 72 h [1] | Minimum concentration that completely inhibited viral hemagglutination ([4]; listed as eckol (2)) | Number of fluorescence-positive, PEDV-infected cells [5] | Viral RNA levels, early stage ([6]; 30 μM, 6 and 12 h after infection) | Viral RNA levels, late stage ([6]; 30 μM, 18 and 24 h after infection, vs untreated/infected cells (0.5% DMSO)) | Viral RNA levels relative to vehicle-treated cells ([6]; 50 μM, 24 h after infection, ORF3 gene normalized to GAPDH) | Effect on viral RNA levels ([6]; 5–50 μM, 24 h after infection) | Minimum concentration that completely inhibited viral hemagglutination ([4]; listed as dieckol (5)) | selectivity ratio at 72 h ([3]; African green monkey, Vero cells infected with PEDV SM98 strain) | Synthesis of viral proteins, late stage ([7]; 30 μM, 18 and 24 h) | Synthesis of viral proteins (S protein) ([7]; 5–50 μM, 24 h post-infection)
1 | Oc1cc(O)cc(O)c1 [Compound 1, phloroglucinol] | > 200 µM | did not show significant inhibitory effects | 374 ± 4 µM | > 200 µM | – | – | – | – | – | – | – | – | – | – | –
2 | Oc1cc(O)cc(Oc2c(O)cc(O)c3c2Oc2c(O)cc(O)cc2O3)c1 [Compound 2, eckol] | 22.5 ± 2.2 µM | – | 388.3 ± 2.6 µM | > 200 µM | 17.2 | 3.8 to 5.4 µM | – | – | – | – | – | – | – | – | –
3 | Oc1cc(O)cc(Oc2c(O)cc(O)c3c2Oc2c(O)cc(Oc4c(O)cc(Oc5c(O)cc(O)c6c5Oc5c(O)cc(O)cc5O6)cc4O)cc2O3)c1 [Compound 5, dieckol] | 16.6 ± 3 µM | – | 490.6 ± 1.6 µM | 14.6 ± 1.3 µM | 29.5 | – | reduced the number of fluorescence-positive, PEDV-infected cells | largely unchanged | markedly decreased | 30–40% | significantly reduced viral RNA levels in dose-dependent manner | 3.8 to 5.4 µM | 33.6 | strongly inhibited | inhibited the synthesis of viral proteins
